The nature of series [1]: folding enthalpy; higher = less favourable; fluorescence melt of hairpins on a sequencing array, two-state fit. To be noted: sodium 0.088 M. The procedure, abridged: (§1)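 Folding enthalpy and melting temperature come from bootstrapped two-state fits to Cy3 fluorescence of library hairpins carrying annealed Cy3 and quencher oligos on a sequenced MiSeq flow cell. Imaging was done in 50 mM Na-HEPES pH 8.0, 25 mM NaCl, stepping by 2.5 °C up to 60 °C, and signals were normalised to pre-quench Cy3 and to control constructs. Results of four replicates were combined by inverse variance, and fitted temperatures were raised by 9.35 °C to match UV melts.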

Series [2] in a line: melting temperature; fluorescence melt of hairpins on a sequencing array, two-state fit, raised by 9.35 °C to match UV melts. To be noted: sodium 0.088 M. The procedure, abridged: as §1

For 31 sequences, folding enthalpy and Tm results are on record in the array DNA melting data of Ke et al. (doi:10.1101/2024.01.08.574731).

Regarding GCCCAGGGAAACCTGAGC ((.((((....)))).)), the folding enthalpy in series [1] was -19.2 kcal/mol. Also, the Tm in series [2] was determined as 45.5 °C.

GATCGTCCGAACGATC ((((((....)))))): the folding enthalpy in series [1] was -39.2 kcal/mol. The Tm in series [2] is 55.2 °C.

Turning to GCACTCGGAAACGAGCAC (..((((....))))..), in series [1], the folding enthalpy was -11.7 kcal/mol. Also, the Tm in series [2] came to 29.3 °C.

In the case of GCCCCGCGAAAGCGCGGC (((.(((....))).))), in series [1], the folding enthalpy is -17.4 kcal/mol. Moreover, in series [2], the Tm turned out to be 64.4 °C.

Regarding GACTATGAAAATAGTC ((((((....)))))), the folding enthalpy in series [1] is -32.8 kcal/mol. Moreover, the Tm in series [2] stood at 49.5 °C.

For the sequence GATCGCTGGCGCGATC ((((((....)))))), the folding enthalpy in series [1] is -35.7 kcal/mol. Besides, the Tm in series [2] was 65.9 °C.

For the sequence GGCCTAGGAAACTAGGTC (.(((((....))))).), the folding enthalpy in series [1] was -33.7 kcal/mol. The Tm in series [2] came out at 51.6 °C.

As for GATCACAGGGTGATC ((((((...)))))), the folding enthalpy in series [1] is -36.8 kcal/mol. The Tm in series [2] came to 61.2 °C.

As to GTGTTAGGAAACTAATAC ((.((((....)))).)), the folding enthalpy in series [1] was -23.9 kcal/mol. Moreover, the Tm in series [2] was determined as 37.2 °C.

For the sequence GATCCAAACGTGGATC ((((((....)))))), in series [1], the folding enthalpy was -37.4 kcal/mol. Also, the Tm in series [2] came to 49 °C.

Turning to CGGGACGGAAACGTGCCG (((.(((....))).))), in series [1], the folding enthalpy is -19.1 kcal/mol. For the same sequence, in series [2], the Tm was determined as 60.3 °C.

Take GCGACGTCTCGC ((((....)))): the folding enthalpy in series [1] was -13.3 kcal/mol. The Tm in series [2] was 54.2 °C.

For GATCCAACACTGGATC ((((((....)))))), the folding enthalpy in series [1] was -43 kcal/mol. Moreover, in series [2], the Tm was found to be 48.1 °C.

Turning to GATCCGATCGCGGATC ((((((....)))))), the folding enthalpy in series [1] was -37.9 kcal/mol. In addition, the Tm in series [2] turned out to be 56 °C.

For GATCAATAACTTGATC ((((((....)))))), the folding enthalpy in series [1] is -31.6 kcal/mol. Also, the Tm in series [2] was 39.4 °C.

With GAGCACGAAAGTGGCCTC ((((((....)))..))), the folding enthalpy in series [1] is -14 kcal/mol. In addition, the Tm in series [2] came out at 42 °C.

On to GGCTAGGGAAACCTAGCC (((((((....))))))), for which the folding enthalpy in series [1] was -42.6 kcal/mol. For the same sequence, in series [2], the Tm is 67.5 °C.

Consider GCTCGGCGAAAGCGGGGC ((.(.((....)).).)), for which the folding enthalpy in series [1] is -20.6 kcal/mol. Also, the Tm in series [2] was 61.1 °C.

Regarding GCATTAGGAAACCAATGC (((((.(....).))))), in series [1], the folding enthalpy is -29.6 kcal/mol. The Tm in series [2] was determined as 39.6 °C.

In the case of GCGTTAGAACGC ((((....)))), in series [1], the folding enthalpy was -20.3 kcal/mol. In addition, the Tm in series [2] was found to be 52.8 °C.

On to GCTAGAGGAAACTCCAGC (((.(((....))).))), for which, in series [1], the folding enthalpy is -22.2 kcal/mol. In series [2], the Tm came to 34.8 °C.

Turning to GCCCTCGAAAGAGCCGGC ((((((....)))..))), the folding enthalpy in series [1] was -18.4 kcal/mol. Moreover, the Tm in series [2] is 40.4 °C.

As to GATCGAGGAAACTTGATC ((((.((....)).)))), the folding enthalpy in series [1] was -28.7 kcal/mol. Further, the Tm in series [2] was found to be 44.3 °C.

As for GATCAAGTTATTGATC ((((((....)))))), the folding enthalpy in series [1] is -35.8 kcal/mol. In series [2], the Tm was 49.8 °C.

GATCGTTTCAACGATC ((((((....)))))): the folding enthalpy in series [1] is -42 kcal/mol. In addition, the Tm in series [2] came out at 59.7 °C.

GCTCAGCGAAAGCAGAGC ((((.((....)).)))): the folding enthalpy in series [1] is -36.3 kcal/mol. Also, the Tm in series [2] was 67.3 °C.

GTTCGCGCGAAAGCGAAC (((..(((....)))))): the folding enthalpy in series [1] is -28.1 kcal/mol. In series [2], the Tm amounted to 60.5 °C.

As to GGTACCGAAAGGTACACC ((((((....)))..))), the folding enthalpy in series [1] was -9.32 kcal/mol. Besides, the Tm in series [2] turned out to be 51.7 °C.

Turning to GGCGTAGGAAACCACGCC (((((.(....).))))), the folding enthalpy in series [1] was -53.2 kcal/mol. In addition, in series [2], the Tm turned out to be 56.2 °C.

For GCCGTGCCGAAAGGCGGC (((..(((....)))))), the folding enthalpy in series [1] is -13.9 kcal/mol. Further, in series [2], the Tm was 66.8 °C.

With GTACACACGAAAGTGTAC (((..(((....)))))), in series [1], the folding enthalpy is -16.6 kcal/mol. For the same sequence, the Tm in series [2] came to 46.5 °C.
